Data from ChEMBL document CHEMBL3877241 (J Med Chem, 2016).
The source made the active and inactive calls. The calls are words filed in the database; no cut-off is given here.

What was measured:
[1] = biological target: Tyrosine-protein kinase JAK3 (Homo sapiens) (UniProt P52333); test: Inhibition of human JAK3 JH1 catalytic domain (I781 to S1124 residues) expressed in mammalian expression system assessed as residual activity at 100 nM by KINOMEScan assay relative to control
Procedure, shortened: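 DiscoveRx KINOMEscan competition binding against ATP sites in a 97-kinase panel, with compound at 100 nM. Binding reported as % of control.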

[2] = system: MOLM-14; test: Induction of apoptosis in human MOLM14 cells assessed as live cells at 3 uM after 48 hrs by Annexin-V FITC/propidium iodide staining based flow cytometry (reference value: 94 to 94.1%); type: functional
Procedure, shortened: (§1)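 MOLM-14 cells treated 48 h at the stated concentrations; doxorubicin as positive control. Stained with Annexin V-FITC and propidium iodide and analysed by flow cytometry (at least 10,000 events). Gated quadrants: Annexin V−/PI− viable, Annexin V+/PI− early apoptotic, Annexin V+/PI+ late apoptotic.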

[3] = system: MOLM-14; test: Induction of apoptosis in human MOLM14 cells assessed as late apoptotic cells at 1.5 uM after 48 hrs by Annexin-V FITC/propidium iodide staining based flow cytometry (reference value: 2.1 to 2.2%); type: functional
[4] = biological target: Tyrosine-protein kinase JAK2 (Homo sapiens, UniProt O60674); test: Inhibition of JAK2 (unknown origin) preincubated for 20 mins followed by [33P]ATP addition measured after 120 mins by Hotspot assay
Sequence of Tyrosine-protein kinase JAK2 (O60674 whole entry): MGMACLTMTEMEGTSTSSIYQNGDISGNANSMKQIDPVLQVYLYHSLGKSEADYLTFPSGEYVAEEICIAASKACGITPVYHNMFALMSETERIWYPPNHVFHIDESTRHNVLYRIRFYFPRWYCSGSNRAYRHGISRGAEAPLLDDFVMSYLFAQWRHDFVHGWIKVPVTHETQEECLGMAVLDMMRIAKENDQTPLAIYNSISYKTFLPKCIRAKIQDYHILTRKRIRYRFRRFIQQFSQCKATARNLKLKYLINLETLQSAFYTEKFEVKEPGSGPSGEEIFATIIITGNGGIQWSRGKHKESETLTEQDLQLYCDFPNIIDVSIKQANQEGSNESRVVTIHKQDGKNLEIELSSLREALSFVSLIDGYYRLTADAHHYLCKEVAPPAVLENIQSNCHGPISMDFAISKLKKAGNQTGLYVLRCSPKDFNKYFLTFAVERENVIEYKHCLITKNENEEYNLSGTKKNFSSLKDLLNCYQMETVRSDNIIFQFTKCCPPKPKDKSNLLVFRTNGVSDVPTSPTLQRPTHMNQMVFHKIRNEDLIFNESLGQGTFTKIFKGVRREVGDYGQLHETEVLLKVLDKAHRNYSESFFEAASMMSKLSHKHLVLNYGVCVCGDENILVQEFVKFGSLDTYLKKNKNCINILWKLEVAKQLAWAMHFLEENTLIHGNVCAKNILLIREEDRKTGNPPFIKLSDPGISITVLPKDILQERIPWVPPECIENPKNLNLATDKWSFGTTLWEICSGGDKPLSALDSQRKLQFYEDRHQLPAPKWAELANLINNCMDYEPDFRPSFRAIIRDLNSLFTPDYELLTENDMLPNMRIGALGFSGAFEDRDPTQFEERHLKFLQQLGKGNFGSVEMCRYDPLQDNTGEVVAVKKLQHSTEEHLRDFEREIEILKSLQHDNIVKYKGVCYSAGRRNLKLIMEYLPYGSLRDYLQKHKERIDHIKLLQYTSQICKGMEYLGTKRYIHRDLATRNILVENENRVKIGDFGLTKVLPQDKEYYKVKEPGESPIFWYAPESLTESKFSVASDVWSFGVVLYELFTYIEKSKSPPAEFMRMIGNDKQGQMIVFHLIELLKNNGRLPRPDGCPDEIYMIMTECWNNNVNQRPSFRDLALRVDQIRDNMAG

[5] = system: MOLM-14; test: Induction of apoptosis in human MOLM14 cells assessed as early apoptotic cells at 0.75 uM after 48 hrs by Annexin-V FITC/propidium iodide staining based flow cytometry (reference value: 3.6 to 3.7%); type: functional; procedure, shortened: as §1
[6] = biological target: Tyrosine-protein kinase JAK1 (Homo sapiens) (UniProt P23458); test: Inhibition of JAK1 (unknown origin) at 0.1 uM preincubated for 20 mins followed by [33P]ATP addition measured after 120 mins by Hotspot assay relative to control
Sequence of Tyrosine-protein kinase JAK1 (Homo sapiens) (P23458 whole entry): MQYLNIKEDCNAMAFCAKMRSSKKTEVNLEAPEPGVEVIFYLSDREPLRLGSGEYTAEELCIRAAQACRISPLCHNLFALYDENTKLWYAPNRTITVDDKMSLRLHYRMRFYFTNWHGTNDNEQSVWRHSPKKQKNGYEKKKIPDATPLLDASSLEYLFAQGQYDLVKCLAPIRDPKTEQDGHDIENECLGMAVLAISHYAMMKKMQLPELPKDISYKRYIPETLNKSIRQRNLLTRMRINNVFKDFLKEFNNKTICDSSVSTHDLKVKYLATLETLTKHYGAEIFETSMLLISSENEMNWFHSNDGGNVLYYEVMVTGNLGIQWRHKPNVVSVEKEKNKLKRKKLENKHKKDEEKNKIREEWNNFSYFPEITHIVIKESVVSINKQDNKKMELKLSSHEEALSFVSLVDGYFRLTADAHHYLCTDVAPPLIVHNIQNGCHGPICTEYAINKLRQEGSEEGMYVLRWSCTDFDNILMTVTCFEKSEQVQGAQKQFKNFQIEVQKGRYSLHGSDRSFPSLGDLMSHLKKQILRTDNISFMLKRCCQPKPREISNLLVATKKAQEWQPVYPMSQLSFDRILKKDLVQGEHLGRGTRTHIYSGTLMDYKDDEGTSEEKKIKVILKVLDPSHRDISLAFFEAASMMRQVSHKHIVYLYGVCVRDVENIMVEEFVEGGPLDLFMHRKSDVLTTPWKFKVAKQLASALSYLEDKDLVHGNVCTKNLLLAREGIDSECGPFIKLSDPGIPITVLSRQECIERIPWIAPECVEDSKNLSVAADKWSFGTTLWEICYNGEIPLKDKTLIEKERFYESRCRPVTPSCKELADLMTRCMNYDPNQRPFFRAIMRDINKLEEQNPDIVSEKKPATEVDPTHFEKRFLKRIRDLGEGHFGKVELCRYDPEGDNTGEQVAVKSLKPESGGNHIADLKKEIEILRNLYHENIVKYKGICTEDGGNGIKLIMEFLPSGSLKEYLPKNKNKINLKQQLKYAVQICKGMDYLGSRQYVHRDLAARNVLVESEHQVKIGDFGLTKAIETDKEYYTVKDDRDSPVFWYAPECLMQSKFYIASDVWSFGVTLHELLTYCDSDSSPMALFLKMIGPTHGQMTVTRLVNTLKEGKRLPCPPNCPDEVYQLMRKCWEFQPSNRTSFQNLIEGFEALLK
Procedure, shortened: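 Radiometric HotSpot kinase assay. Buffer: 20 mM HEPES pH 7.5, 10 mM MgCl2, 1 mM EGTA, 0.02% Brij35, 0.02 mg/mL BSA, 0.1 mM Na3VO4, 2 mM DTT, 1% DMSO. Compound added about 20 min before ATP/[33P]ATP (10 μM final). Reactions run 120 min at 25 °C, spotted on P81 filters and washed in phosphoric acid. Activity expressed relative to DMSO after background subtraction. Single-concentration panel at 100 nM in duplicate.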

[7] = biological target: Mitogen-activated protein kinase 10 (Homo sapiens, UniProt P53779); test: Inhibition of full length human MAPK10 (V28 to Q422 residues) expressed in mammalian expression system by KINOMEScan assay
Sequence of Mitogen-activated protein kinase 10 (P53779 whole entry, the tested form may be a part): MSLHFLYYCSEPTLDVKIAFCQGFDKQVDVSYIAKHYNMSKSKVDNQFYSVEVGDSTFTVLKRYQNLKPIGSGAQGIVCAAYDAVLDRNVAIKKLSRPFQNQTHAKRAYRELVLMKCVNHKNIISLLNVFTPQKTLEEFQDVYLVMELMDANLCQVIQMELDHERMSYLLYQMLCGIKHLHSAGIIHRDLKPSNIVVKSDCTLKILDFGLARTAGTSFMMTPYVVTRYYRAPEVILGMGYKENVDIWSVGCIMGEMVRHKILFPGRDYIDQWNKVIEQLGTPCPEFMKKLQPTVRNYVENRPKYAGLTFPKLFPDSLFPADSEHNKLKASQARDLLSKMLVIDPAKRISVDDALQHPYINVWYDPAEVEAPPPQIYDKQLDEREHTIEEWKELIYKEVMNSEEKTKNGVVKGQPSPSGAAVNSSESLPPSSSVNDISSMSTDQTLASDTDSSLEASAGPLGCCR

[8] = biological target: Histone deacetylase 5 (Homo sapiens) (UniProt Q9UQL6); test: Inhibition of human recombinant C-terminal His-tagged HDAC5 (656 to 1122 residues) expressed in insect cells at 10 uM preincubated with enzyme followed by acetyl-Lys(trifluoroacetyl)-AMC substrate addition measured after 2 hrs by fluorescence assay relative to control
Sequence of Histone deacetylase 5 (Homo sapiens) (Q9UQL6 whole entry, the tested form may be a part): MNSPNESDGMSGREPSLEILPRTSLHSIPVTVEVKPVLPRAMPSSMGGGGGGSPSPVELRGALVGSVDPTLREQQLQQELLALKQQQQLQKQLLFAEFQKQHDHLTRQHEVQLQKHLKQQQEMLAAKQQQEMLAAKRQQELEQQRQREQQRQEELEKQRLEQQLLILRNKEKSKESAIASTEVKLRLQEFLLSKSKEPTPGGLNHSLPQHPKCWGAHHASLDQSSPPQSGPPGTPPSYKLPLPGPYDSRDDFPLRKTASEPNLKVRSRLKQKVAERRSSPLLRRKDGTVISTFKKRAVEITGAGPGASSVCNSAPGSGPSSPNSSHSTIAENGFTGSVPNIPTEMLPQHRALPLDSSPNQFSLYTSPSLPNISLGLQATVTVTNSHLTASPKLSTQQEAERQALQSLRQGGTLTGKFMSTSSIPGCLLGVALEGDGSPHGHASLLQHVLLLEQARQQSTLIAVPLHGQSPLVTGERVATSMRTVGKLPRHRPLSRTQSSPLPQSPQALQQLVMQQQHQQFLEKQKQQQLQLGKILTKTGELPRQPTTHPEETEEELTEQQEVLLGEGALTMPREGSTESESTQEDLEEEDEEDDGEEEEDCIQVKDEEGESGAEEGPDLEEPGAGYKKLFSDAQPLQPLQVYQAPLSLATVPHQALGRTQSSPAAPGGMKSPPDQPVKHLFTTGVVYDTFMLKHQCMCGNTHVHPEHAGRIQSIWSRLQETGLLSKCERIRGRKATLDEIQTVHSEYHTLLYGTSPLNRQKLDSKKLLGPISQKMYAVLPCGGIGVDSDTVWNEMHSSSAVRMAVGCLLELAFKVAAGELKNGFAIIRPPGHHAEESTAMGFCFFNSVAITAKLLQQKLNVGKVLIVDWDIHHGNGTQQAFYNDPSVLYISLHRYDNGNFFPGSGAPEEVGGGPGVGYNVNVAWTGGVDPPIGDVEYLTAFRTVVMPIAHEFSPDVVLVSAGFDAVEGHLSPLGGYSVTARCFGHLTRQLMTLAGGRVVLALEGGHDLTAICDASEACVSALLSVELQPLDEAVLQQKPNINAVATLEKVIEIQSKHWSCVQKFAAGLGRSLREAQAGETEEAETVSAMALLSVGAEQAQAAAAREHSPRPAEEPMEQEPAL
Procedure, shortened: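 HDAC enzyme in 50 mM Tris-HCl pH 8.0, 137 mM NaCl, 2.7 mM KCl, 1 mM MgCl2 was pre-incubated with compound dosed from DMSO. The reaction was started with the class IIa substrate acetyl-Lys(trifluoroacetyl)-AMC and run 2 h at 30 °C. Developer with trichostatin A stopped it, and fluorescence (Ex/Em 360/460 nm) was read at plateau. Single test concentration 10 µM.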

[9] = system: MOLM-14; test: Induction of apoptosis in human MOLM14 cells assessed as early apoptotic cells at 1.5 uM after 48 hrs by Annexin-V FITC/propidium iodide staining based flow cytometry (reference value: 3.6 to 3.7%); type: functional
[10] = system: MOLM-14; test: Induction of apoptosis in human MOLM14 cells assessed as late apoptotic cells at 0.75 uM after 48 hrs by Annexin-V FITC/propidium iodide staining based flow cytometry (reference value: 2.1 to 2.2%); type: functional; procedure, shortened: as §1
[11] = Antiproliferative activity against human PC3 cells after 72 hrs by MTT assay; type: functional, cell-based; settings: PC-3, 72 h
[12] = system: Tyrosine-protein kinase JAK2 (Homo sapiens), O60674 [V617F]; test: Inhibition of JAK2 V617F mutant in HEL 92.1.7 cells assessed as decrease in STAT5 phosphorylation at antiproliferative IC50 after 1 hr by immunoblot method; type: cell-based
Sequence of Tyrosine-protein kinase JAK2 (Homo sapiens), O60674 [V617F] (O60674 whole entry V617F): as the sequence (O60674 whole entry) above, with V617F counted along it
Procedure, shortened: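 HEL92.1.7 cells seeded at 5x10^5/mL and treated 1 h at 0, 0.1, 0.5 and 1 μM. Lysed in RIPA with phosphatase/protease inhibitors, run on 10% SDS-PAGE and blotted to PVDF. Probed for acetyl-tubulin, acetyl-H3 (Lys9/Lys14), p-JAK2 (Y1007/1008) and p-STAT5 (Tyr694); membranes re-probed for tubulin, H3, JAK2 and STAT5. Quantified by densitometry.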

Sequence of Tyrosine-protein kinase JAK3 (Homo sapiens) (P52333 whole entry, the tested form may be a part): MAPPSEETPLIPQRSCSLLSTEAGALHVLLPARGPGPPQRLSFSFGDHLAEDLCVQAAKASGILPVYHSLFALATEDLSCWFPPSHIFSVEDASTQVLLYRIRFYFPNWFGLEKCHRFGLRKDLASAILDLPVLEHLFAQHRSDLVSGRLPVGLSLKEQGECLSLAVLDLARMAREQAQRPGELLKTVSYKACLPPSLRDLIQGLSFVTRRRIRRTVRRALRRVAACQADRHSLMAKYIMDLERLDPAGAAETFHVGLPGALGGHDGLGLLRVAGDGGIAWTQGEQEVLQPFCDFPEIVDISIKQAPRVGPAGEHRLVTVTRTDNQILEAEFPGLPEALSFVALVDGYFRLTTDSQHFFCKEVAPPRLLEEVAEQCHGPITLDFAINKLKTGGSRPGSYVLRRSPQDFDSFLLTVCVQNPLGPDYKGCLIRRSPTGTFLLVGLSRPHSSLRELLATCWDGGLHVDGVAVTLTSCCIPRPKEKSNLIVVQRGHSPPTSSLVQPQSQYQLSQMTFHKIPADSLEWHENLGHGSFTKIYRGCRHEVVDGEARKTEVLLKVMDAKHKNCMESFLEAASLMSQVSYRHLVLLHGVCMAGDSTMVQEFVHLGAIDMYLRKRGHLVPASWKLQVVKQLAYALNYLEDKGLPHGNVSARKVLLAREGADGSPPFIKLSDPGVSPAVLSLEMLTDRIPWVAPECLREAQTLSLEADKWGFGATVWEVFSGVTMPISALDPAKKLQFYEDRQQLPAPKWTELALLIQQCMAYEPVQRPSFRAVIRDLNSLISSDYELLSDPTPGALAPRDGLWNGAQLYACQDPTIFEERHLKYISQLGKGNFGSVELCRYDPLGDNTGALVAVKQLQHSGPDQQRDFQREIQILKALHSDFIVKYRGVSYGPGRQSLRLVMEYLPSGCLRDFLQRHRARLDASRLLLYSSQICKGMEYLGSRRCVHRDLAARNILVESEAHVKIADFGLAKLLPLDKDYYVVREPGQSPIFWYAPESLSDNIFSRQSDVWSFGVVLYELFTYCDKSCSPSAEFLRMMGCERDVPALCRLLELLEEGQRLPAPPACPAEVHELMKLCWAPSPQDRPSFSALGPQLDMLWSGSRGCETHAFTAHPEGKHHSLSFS

O=C(CCCCCCOc1ccc2cc1COC/C=C/COCc1cccc(c1)-c1ccnc(n1)N2)NO
Activity [1]: 7.9% | Activity [2]: 29.9% | Activity [3]: 13% | IC50 [4]: 1.4 nM | Activity [5]: 13.3% | inhibition [6]: 8.7% | IC50 [7]: 1000 to 10000 nM | inhibition [8]: 16.1% | Activity [9]: 12.7% | Activity [10]: 5% | IC50 [11]: 1700 nM | inhibition [12]: Active
